Measured values from ChEMBL document CHEMBL2396619, “Synthesis and neuroprotective effect of E-3,4-dihydroxy styryl aralkyl ketones derivatives against oxidative stress and inflammation” (Bioorg Med Chem Lett, 2013).
Active and inactive are the calls of the source. The calls are words filed in the database; no cut-off is given here.

Legend:
BV-2 [1] = test: Antineuroinflammatory activity in mouse BV2 cells assessed as reduction of LPS-induced nitric oxide production treated 3 hrs before LPS addition measured after 24 hrs by Griess assay; format: functional, cell-based
Outline: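 LPS-stimulated BV2 microglia; nitrite in culture supernatant measured by Griess assay: supernatant mixed with an equal amount of Griess reagent, incubated in the dark, absorbance read at 540 nm.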

[2] = tested on: Radical scavenging activity; test: Antioxidant activity assessed as DPPH free radical scavenging activity after 60 mins by spectrophotometry; format: functional
PC-12 = test: Neuroprotective activity in rat PC12 cells assessed as protection against H2O2-induced reduction of cell viability at 10 uM treated 3 hrs before H2O2 addition measured after 5 hrs by MTT assay; format: functional, cell-based
Outline: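 PC12 cells pretreated with compound at 10 µM for 3 h, then exposed to 500 µM H2O2 for 5 h. Viability measured by MTT and expressed as OD(treated)/OD(control) ×100%, with untreated cells (no compound, no H2O2) set to 100%. Mean ± SD, n = 3.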

[3] = Cytotoxicity against mouse BV2 cells assessed as cell viability at 50 uM after 24 hrs by MTT assay; format: cell-based, BV-2; conditions: read-out: Activity
Outline: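 BV2 cells exposed to compounds at up to 50 µM for up to 24 h; viability determined by MTT assay.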

[4] = tested on: Radical scavenging activity; test: Antioxidant activity assessed as DPPH free radical scavenging activity at 50 uM after 60 mins by spectrophotometry; format: functional
[5] = Ratio of caffeic acid phenethyl ester IC50 to compound IC50 for DPPH free radical scavenging activity
BV-2 [6] = test: Ratio of caffeic acid phenethyl ester IC50 to compound IC50 for antineuroinflammatory activity in mouse BV2 cells assessed as reduction of LPS-induced nitric oxide production; format: functional

## COc1ccc(CCC(=O)/C=C/c2ccc(O)c(O)c2)cc1OC
BV-2 [1]
  IC50: 14.5 µM
[2]
  IC50: 13.2 µM
PC-12
  Activity: Active
[3]
  viability at 24 h, 50 µM: > 90%

## COc1cc(CCC(=O)/C=C/c2ccc(OC(C)=O)c(OC(C)=O)c2)ccc1O
BV-2 [1]
  IC50: 5.5 µM
[4]
  inhibition: inactive
PC-12
  Activity: Active
[3]
  viability at 24 h, 50 µM: > 90%

## COc1ccc(CCC(=O)/C=C/c2ccc(OC(C)=O)c(OC(C)=O)c2)c(OC)c1
BV-2 [1]
  IC50: 9.3 µM
[4]
  inhibition: inactive
PC-12
  Activity: Active
[3]
  viability at 24 h, 50 µM: > 90%

## COc1ccc(CCC(=O)/C=C/c2ccc(O)c(O)c2)c(OC)c1
BV-2 [1]
  IC50: 10.6 µM
[2]
  IC50: 14 µM
PC-12
  Activity: Active
[3]
  viability at 24 h, 50 µM: > 90%

## CC(=O)Oc1ccc(/C=C/C(=O)CCc2ccccc2)cc1OC(C)=O
BV-2 [1]
  IC50: 12.3 µM
[4]
  inhibition: inactive
PC-12
  Activity: Active
[3]
  viability at 24 h, 50 µM: > 90%

## COc1ccc(CCC(=O)/C=C/c2ccc(OC(C)=O)c(OC(C)=O)c2)cc1OC
BV-2 [1]
  IC50: 12.6 µM
[4]
  inhibition: inactive
PC-12
  Activity: Active
[3]
  viability at 24 h, 50 µM: > 90%

## O=C(/C=C/c1ccc(O)c(O)c1)CCc1cccc(Cl)c1
BV-2 [1]
  IC50: 10.3 µM
[2]
  IC50: 11.1 µM
PC-12
  Activity: Active
[3]
  viability at 24 h, 50 µM: > 90%

## COc1cc(CCC(=O)/C=C/c2ccc(O)c(O)c2)ccc1O
BV-2 [1]
  IC50: 6.3 µM
[2]
  IC50: 12.1 µM
PC-12
  Activity: Active
[3]
  viability at 24 h, 50 µM: > 90%

## CC(=O)Oc1ccc(/C=C/C(=O)CCc2cccc(Cl)c2)cc1OC(C)=O
BV-2 [1]
  IC50: 8.3 µM
[4]
  inhibition: inactive
PC-12
  Activity: Active
[3]
  viability at 24 h, 50 µM: > 90%

## CC(=O)Oc1ccc(/C=C/C(=O)OCCc2ccccc2)cc1OC(C)=O
[4]
  inhibition: inactive

## O=C(/C=C/c1ccc(O)c(O)c1)CCCc1ccccc1
BV-2 [1]
  IC50: 6.4 µM
[2]
  IC50: 9.2 µM
[5]
  Ratio IC50: 1.3
PC-12
  Activity: Active
[3]
  viability at 24 h, 50 µM: > 90%

## O=C(/C=C/c1ccc(O)c(O)c1)CCCCc1ccccc1
BV-2 [1]
  IC50: 5.9 µM
[2]
  IC50: 10.6 µM
PC-12
  Activity: Active
[3]
  viability at 24 h, 50 µM: > 90%

## CC(=O)Oc1ccc(/C=C/C(=O)CCCCc2ccccc2)cc1OC(C)=O
BV-2 [1]
  IC50: 4.2 µM
[4]
  inhibition: inactive
PC-12
  Activity: Active
BV-2 [6]
  Ratio IC50: 1.5
[3]
  viability at 24 h, 50 µM: > 90%

## CC(=O)Oc1ccc(/C=C/C(=O)CCCc2ccccc2)cc1OC(C)=O
BV-2 [1]
  IC50: 5.3 µM
[4]
  inhibition: inactive
PC-12
  Activity: Active
[3]
  viability at 24 h, 50 µM: > 90%

## O=C(/C=C/c1ccc(O)c(O)c1)CCc1ccccc1
BV-2 [1]
  IC50: 14.1 µM
[2]
  IC50: 12.7 µM
PC-12
  Activity: Active
[3]
  viability at 24 h, 50 µM: > 90%
